# Data reported in ChEMBL document CHEMBL1122426, “Radioiodine-labeled N,N-dimethyl-N'-(2-hydroxy-3-alkyl-5-iodobenzyl)-1,3-propanediamines for brain perfusion imaging” (J Med Chem, 1983).
# Key:
# Rattus norvegicus [1] = organism: Rattus norvegicus; test: Effect of specific activity of compound on biodistribution in rats lungs after injection at the dose of 0.025 mg value expressed in average % dose per organ; value may range from 12.0 to 14.5; assay type: ADME, organism-based, Lung; conditions: in vivo
# How it was run: (§1)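 Rats received an intravenous injection of the I-125 labeled diamine with added unlabeled carrier (6.25, 2.5, 0.25 or 0.025 mg per dose). At 1 h, organs were counted. Percent dose per organ came from comparing tissue radioactivity with diluted aliquots of the injected dose. Values are the average and range of 3 rats. Brain/blood ratio was taken from % dose per gram, calculated using mean organ weights (brain 1.65 g; blood 18 g).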
# [2] = Biodistribution of [125I]- compound in a monkey bone. 1 hr after intravenous injection. the value expressed in %dose/gram; conditions: simiiformes, in vivo
# Rattus norvegicus [3] = organism: Rattus norvegicus; test: Effect of specific activity of compound on biodistribution in rats brain after injection at the dose of 0.025 mg value expressed in average % dose per organ; value may range from 1.39 to 1.56; assay type: ADME, organism-based; conditions: in vivo; how it was run: as §1
# [4] = Biodistribution of [125I]- compound in a monkey muscle. 1 hr after intravenous injection. the value expressed in %dose/gram; conditions: simiiformes, in vivo
# [5] = Biodistribution of […] compound in a monkey blood. 1 hr after intravenous injection. the value expressed in%dose/organ; assay type: ADME, organism-based; conditions: simiiformes, in vivo
# How it was run: (§2)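 Monkey sedated with ketamine and anesthetized with nembutal, then given ~100 μCi [125I] label (~7 mCi/mg) intravenously. Killed 1 h later by nembutal overdose. Organs dissected, weighed and counted. % dose per organ found against diluted injected-dose aliquots; % dose per gram also reported; brain/blood from per-gram values. Single animal.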
# [6] = Biodistribution of […] compound in a monkey heart. 1 hr after intravenous injection. the value expressed in%dose/organ; assay type: ADME, organism-based; conditions: simiiformes, in vivo; how it was run: as §2
# Rattus norvegicus [7] = organism: Rattus norvegicus; test: Distribution coefficient at pH 7.0 in rat; assay type: ADME, organism-based
# How it was run: (§3)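 Octanol/buffer partition: I-125 labeled diamine mixed with 3 g each of 1-octanol and 0.1 M phosphate buffer at pH 7.0 or 7.4, vortexed 3× 1 min, centrifuged 5 min. Two 0.5 g samples of each layer counted. Value is cpm/g octanol over cpm/g buffer, usually repeated three times.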
# Rattus norvegicus [8] = test: Biodistribution of I-125 labeled compound in rat brain to blood ratio, 1 hr after intravenous injection. value expressed in % dose per gram ratio; assay type: ADME, organism-based
# How it was run: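 Rats given I-125 diamine iv; tissue activity at 2 min or 1 h compared with diluted injected-dose aliquots. % dose per gram approximated as % dose per organ divided by mean organ weight (brain 1.65 g; blood 18 g). Ratio taken from the per-gram values.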
# Rattus norvegicus [9] = organism: Rattus norvegicus; test: Effect of specific activity of compound on biodistribution in rats thyroid 1 hr after injection at the dose of 2.5 mg value expressed in average % dose per organ; value may range from 0.12 to 0.14; assay type: ADME, organism-based, Thyroid gland; conditions: in vivo; how it was run: as §1
# Rattus norvegicus [10] = organism: Rattus norvegicus; test: Effect of specific activity of compound on biodistribution in rats muscle 1 hr after injection at the dose of 6.25 mg value expressed in average % dose per organ; value may range from 11.5 to 12.9; assay type: ADME, organism-based, Muscle tissue; conditions: in vivo; how it was run: as §1
# [11] = Biodistribution of […] compound in a monkey bone. 1 hr after intravenous injection. the value expressed in %dose/organ; assay type: ADME, organism-based, Bone element; conditions: simiiformes, in vivo; how it was run: as §2
# Rattus norvegicus [12] = organism: Rattus norvegicus; test: Effect of specific activity of compound on biodistribution in rats thyroid after injection at the dose of 0.025 mg value expressed in average % dose per organ; value may range from 0.15 to 0.17; assay type: ADME, organism-based, Thyroid gland; conditions: in vivo; how it was run: as §1
# [13] = Biodistribution of [125I]- compound in a monkey kidneys. 1 hr after intravenous injection. the value expressed in%dose/organ; conditions: simiiformes, in vivo
# [14] = Biodistribution of [125I]- compound in a monkey brain to blood ratio 1 hr after intravenous injection. the value expressed in %dose/gram; conditions: simiiformes, in vivo
# Rattus norvegicus [15] = organism: Rattus norvegicus; test: Effect of specific activity of compound on biodistribution in rats liver after injection at the dose of 0.025 mg value expressed in average % dose per organ; value may range from 6.23 to 7.26; assay type: ADME, organism-based; conditions: in vivo; how it was run: as §1
# Rattus norvegicus [16] = test: Biodistribution of I-125 labeled compound in rat brain, 1 hr after intravenous injection. value expressed in average % dose per organ; value may range from 1.71 to 2.54; assay type: ADME, organism-based; conditions: in vivo
# Rattus norvegicus [17] = test: Biodistribution of I-125 labeled compound in rat brain, 2 min after intravenous injection. value expressed in average % dose per organ; value may range from 1.71 to 1.95; assay type: ADME, organism-based; conditions: in vivo
# Rattus norvegicus [18] = test: Biodistribution of I-125 labeled compound in rat thyroid, 2 min after intravenous injection. value expressed in average % dose per organ; value may range from 0.20 to 0.23; assay type: ADME, organism-based, Thyroid gland; conditions: in vivo
# Rattus norvegicus [19] = organism: Rattus norvegicus; test: Effect of specific activity of compound on biodistribution in rats muscle after injection at the dose of 0.025 mg value expressed in average % dose per organ; value may range from 11.6 to 12.9; assay type: ADME, organism-based, Muscle tissue; conditions: in vivo; how it was run: as §1
# Rattus norvegicus [20] = organism: Rattus norvegicus; test: Effect of specific activity of compound on biodistribution in rats brain 1 hr after injection at the dose of 2.5 mg value expressed in average % dose per organ; value may range from 2.13 to 2.36; assay type: ADME, organism-based; conditions: in vivo; how it was run: as §1
# Rattus norvegicus [21] = organism: Rattus norvegicus; test: Effect of specific activity of compound on biodistribution in rats brain 1 hr after injection at the dose of 6.25 mg value expressed in average % dose per organ; value may range from 1.95 to 2.70; assay type: ADME, organism-based; conditions: in vivo; how it was run: as §1
# Rattus norvegicus [22] = organism: Rattus norvegicus; test: Effect of specific activity of compound on biodistribution in rats heart 1 hr after injection at the dose of 6.25 mg value expressed in average % dose per organ; value may range from 0.30 to 0.36; assay type: ADME, organism-based; conditions: in vivo; how it was run: as §1
# Rattus norvegicus [23] = organism: Rattus norvegicus; test: Effect of specific activity of compound on biodistribution in rats liver 1 hr after injection at the dose of 2.5 mg value expressed in average % dose per organ; value may range from 17.1 to 20.7; assay type: ADME, organism-based; conditions: in vivo; how it was run: as §1
# Rattus norvegicus [24] = organism: Rattus norvegicus; test: Effect of specific activity of compound on biodistribution in rats muscle 1 hr after injection at the dose of 0.25 mg value expressed in average % dose per organ; value may range from 11.0 to 13.4; assay type: ADME, organism-based, Muscle tissue; conditions: in vivo; how it was run: as §1
# [25] = Biodistribution of [125I]- compound in a monkey brain. 1 hr after intravenous injection. the value expressed in %dose/gram; conditions: simiiformes, in vivo
# Rattus norvegicus [26] = organism: Rattus norvegicus; test: Effect of specific activity of compound on biodistribution in rats thyroid 1 hr after injection at the dose of 0.25 mg value expressed in average % dose per organ; value may range from 0.17 to 0.19; assay type: ADME, organism-based, Thyroid gland; conditions: in vivo; how it was run: as §1
# Rattus norvegicus [27] = organism: Rattus norvegicus; test: Distribution coefficient at pH 7.4 in rat; assay type: ADME, organism-based; how it was run: as §3
# Rattus norvegicus [28] = organism: Rattus norvegicus; test: Effect of specific activity of compound on biodistribution in rats heart after injection at the dose of 0.025 mg value expressed in average % dose per organ; value may range from 0.98 to 1.02; assay type: ADME, organism-based; conditions: in vivo; how it was run: as §1
# Rattus norvegicus [29] = organism: Rattus norvegicus; test: Effect of specific activity of compound on biodistribution in rats liver 1 hr after injection at the dose of 0.25 mg value expressed in average % dose per organ; value may range from 8.01 to 9.52; assay type: ADME, organism-based; conditions: in vivo; how it was run: as §1
# [30] = Biodistribution of [125I]- compound in a monkey lungs.1h after intravenous injection. the value expressed in%dose/organ; conditions: simiiformes, in vivo
# [31] = Biodistribution of [125I]- compound in a monkey thyroid. 1 hr after intravenous injection. the value expressed in %dose/organ; conditions: simiiformes, in vivo
smiles,measurement,setting,value
Cc1cc(I)cc(CNCCCN(C)C)c1O,Average dose per organ,Rattus norvegicus [1],12.8%
same,Dose/g,[2],0.00168%
same,Average dose per organ,Rattus norvegicus [3],1.47%
same,Dose/g,[4],0.00491%
same,Dose per organ,[5],1.23%
same,Dose per organ,[6],5.39%
same,Distribution coefficient,Rattus norvegicus [7],3.39
same,Ratio,Rattus norvegicus [8],19.7%
same,Average dose per organ,Rattus norvegicus [9],0.13%
same,Average dose per organ,Rattus norvegicus [10],12.3%
same,Dose per organ,[11],1.53%
same,Average dose per organ,Rattus norvegicus [12],0.16%
same,Dose per organ,[13],16.1%
same,Ratio,[14],17.5
same,Average dose per organ,Rattus norvegicus [15],6.74%
same,Average dose per organ,Rattus norvegicus [16],2.02%
same,Average dose per organ,Rattus norvegicus [17],1.8%
same,Average dose per organ,Rattus norvegicus [18],0.22%
same,Average dose per organ,Rattus norvegicus [19],12.2%
same,Average dose per organ,Rattus norvegicus [20],2.21%
same,Average dose per organ,Rattus norvegicus [21],2.38%
same,Average dose per organ,Rattus norvegicus [22],0.33%
same,Average dose per organ,Rattus norvegicus [23],18.9%
same,Average dose per organ,Rattus norvegicus [24],12.1%
same,Dose/g,[25],0.0349%
same,Average dose per organ,Rattus norvegicus [26],0.17%
same,Distribution coefficient,Rattus norvegicus [27],11.6
same,Average dose per organ,Rattus norvegicus [28],1%
same,Average dose per organ,Rattus norvegicus [29],8.54%
same,Dose per organ,[30],33%
same,Dose per organ,[31],0.333%
